Publication PMC8327618 (Journal of the American Chemical Society, 2021)

Assays:
[1] = pH titration of absorbance; type: physicochemical; conditions: for phenolic pKa (transition to the dianion): absorbance at λmax vs pH, 10 mM buffers, 150 mM NaCl, 2 μM dye
Method in brief: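 Dichlorofluorescein dyes at 2 μM in 10 mM buffered solutions containing 150 mM NaCl, spanning pH 2.4 to 9.8 (intermediate steps 3.1–9.2); absorbance spectra recorded and normalized. Normalized absorbance at λmax plotted against pH and fitted to sigmoidal dose-response curves to obtain pKa; n = 3 independent determinations, error as ± SEM.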

[2] = Spectroscopic characterization in 0.1 M NaOH; type: physicochemical; conditions: in 0.1M NaOH(aq); for ε: at max absorption; for Φfl: relative to fluorescein
HEK293T (HEK) cells = assay: Cell permeability by fluorescence microscopy; type: cell-based; conditions: 500 nM, 20 min, 37 °C
Method in brief: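 HEK293T cells incubated with 500 nM test compound (free acid or acetoxymethyl ester forms) for 20 min at 37 °C, washed once with HBSS, then imaged by widefield fluorescence and DIC microscopy to assess uptake.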

[3] = MTT reduction assay, cellular toxicity; type: cell-based

Row | phenolic pKa (transition to the dianion) [1] | λem [2] [nm] | λmax [2] [nm] | ε [2] | Φfl [2] | pKa of trianion formation (phosphonate, hypsochromic shift) ([1]; quantification of 5 nm hypsochromic shift with increasing pH) | uptake into cells / cell permeability (HEK293T (HEK) cells) | Compound | cellular toxicity [3]
1 | 6.4 | 508 | 487 | 75,000 M^−1cm^−1 | 0.99 | – | – | O=c1ccc2c(-c3ccccc3P(=O)(O)O)c3ccc(O)cc3oc-2c1 [compound 6, 3-phosphonofluorescein] | –
2 | – | 514 | 491 | 88,000 M^−1cm^−1 | 0.92 | – | – | O=C1OC2(c3ccc(O)cc3Oc3cc(O)ccc32)c2ccccc21 [fluorescein, reference compound] | –
3 | 4.8 | 508 | 488 | 84,000 M^−1cm^−1 | 0.94 | – | – | 2’,7’-difluoro-3-phosphonofluorescein [compound 5] | –
4 | – | – | 502 | – | – | – | – | 2’,7’-dichloro-3-carboxyfluorescein [2’,7’-dichloro-3-carboxy-fluorescein, reference compound] | –
5 | – | 526 | 509 | 87,000 M^−1cm^−1 | 0.89 | – | – | 2’,7’-dichloro-3-sulfonofluorescein [sF.Cl, reference compound] | –
6 | – | 517 | 498 | 88,000 M^−1cm^−1 | 0.90 | 7.8 | no uptake | 2’,7’-dichloro-3-phosphonofluorescein [compound 4] | very low cellular toxicity
